# ChEMBL document CHEMBL2021842, “COMPARE analysis of the toxicity of an iminoquinone derivative of the imidazo[5,4-f]benzimidazoles with NAD(P)H:quinone oxidoreductase 1 (NQO1) activity and computational docking of quinones as NQO1 substrates” (Bioorg Med Chem, 2012)
# Tests used:
# [1] = tested on: UO-31; assay: Growth inhibition of human UO31 cells assessed as cell growth at 10 uM relative to untreated control; format: functional; conditions: read-out: Activity
# Summary of the method: (§1)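 This is the first stage of the NCI DTP 60-human-tumour-cell-line screen, covering nine tissue types. Cells receive a single dose of the test compound, and the output is reported as mean growth %.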
# [2] = tested on: SK-MEL-28; assay: Growth inhibition of human SK-MEL-28 cells assessed as cell growth at 10 uM relative to untreated control; format: functional; conditions: read-out: Activity
# Summary of the method: (§2)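 First stage of the NCI DTP 60 human tumour cell-line screen. Cells were exposed to a single dose of 10 µM. Output is reported as growth % relative to control.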
# [3] = tested on: T47D; assay: Growth inhibition of human T47D cells assessed as cell growth at 10 uM relative to untreated control; format: functional; conditions: read-out: Activity; summary of the method: as §1
# [4] = tested on: OVCAR-5; assay: Growth inhibition of human OVCAR5 cells assessed as cell growth at 10 uM relative to untreated control; format: functional; conditions: read-out: Activity; summary of the method: as §2
# [5] = tested on: HL-60(TB); assay: Growth inhibition of human HL-60(TB) cells assessed as cell growth at 10 uM relative to untreated control; format: functional; conditions: read-out: Activity
# Summary of the method: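 NCI DTP NCI-60 screen, first stage: a single dose applied to 60 human tumour cell lines from nine tissue types. Output is reported as growth %.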
# [6] = tested on: RXF 393; assay: Growth inhibition of human RXF393 cells assessed as cell growth at 10 uM relative to untreated control; format: functional; conditions: read-out: Activity; summary of the method: as §2
# [7] = tested on: HeLa; assay: Cytotoxicity against human HeLa cells assessed as reduction in mean cell viability after 72 hrs by MTT assay; format: functional, cell-based
# Summary of the method: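 HeLa-CCL-2 cells in DMEM with 10% heat-inactivated FBS, 2 mM L-glutamine and nonessential amino acids. Plated at 1000 cells/well with 24 h adherence. Treated in ethanol (1% final) for 72 h at 37 °C under 5% CO₂, with ethanol controls. Absorbance of DMSO-dissolved formazan at 550 nm, 690 nm reference. IC₅₀ by nonlinear regression of percent viability.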
# [8] = tested on: DU-145; assay: Growth inhibition of human DU145 cells assessed as cell growth at 10 uM relative to untreated control; format: functional; conditions: read-out: Activity
# Summary of the method: (§3)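 NCI DTP 60-cell-line screen, first stage: a single 10 µM dose of compound given to the human tumour panel. Result reported as percent growth relative to control, on a mean growth graph.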
# [9] = tested on: OVCAR-4; assay: Growth inhibition of human OVCAR4 cells assessed as cell growth at 10 uM relative to untreated control; format: functional; conditions: read-out: Activity; summary of the method: as §2
# [10] = tested on: NCI-H522; assay: Growth inhibition of human NCI-H522 cells assessed as cell growth at 10 uM relative to untreated control; format: functional; conditions: read-out: Activity; summary of the method: as §2
# [11] = tested on: SK-OV-3; assay: Growth inhibition of human SKOV3 cells assessed as cell growth at 10 uM relative to untreated control; format: functional; conditions: read-out: Activity; summary of the method: as §2
# [12] = tested on: NCI/ADR-RES; assay: Growth inhibition of human NCI/ADR-RES cells assessed as cell growth at 10 uM relative to untreated control; format: functional; conditions: read-out: Activity; summary of the method: as §2
# [13] = tested on: SR; assay: Growth inhibition of human SR cells assessed as cell growth at 10 uM relative to untreated control; format: functional; conditions: read-out: Activity; summary of the method: as §1
# [14] = tested on: OVCAR-3; assay: Growth inhibition of human OVCAR3 cells assessed as cell growth at 10 uM relative to untreated control; format: functional; conditions: read-out: Activity; summary of the method: as §2
# [15] = tested on: SK-MEL-2; assay: Growth inhibition of human SK-MEL-2 cells assessed as cell growth at 10 uM relative to untreated control; format: functional; conditions: read-out: Activity; summary of the method: as §2
# [16] = tested on: OVCAR-8; assay: Growth inhibition of human OVCAR8 cells assessed as cell growth at 10 uM relative to untreated control; format: functional; conditions: read-out: Activity; summary of the method: as §2
# [17] = tested on: CCRF-CEM; assay: Growth inhibition of human CCRF-CEM cells assessed as cell growth at 10 uM relative to untreated control; format: functional; conditions: read-out: Activity; summary of the method: as §3
# [18] = tested on: K562; assay: Growth inhibition of human K562 cells assessed as cell growth at 10 uM relative to untreated control; format: functional; conditions: read-out: Activity; summary of the method: as §3
# [19] = tested on: ACHN; assay: Growth inhibition of human ACHN cells assessed as cell growth at 10 uM relative to untreated control; format: functional; conditions: read-out: Activity; summary of the method: as §3
# [20] = tested on: NCI-H23; assay: Growth inhibition of human NCI-H23 cells assessed as cell growth at 10 uM relative to untreated control; format: functional; conditions: read-out: Activity; summary of the method: as §2
# [21] = tested on: COLO 205; assay: Growth inhibition of human COLO205 cells assessed as cell growth at 10 uM relative to untreated control; format: functional; conditions: read-out: Activity; summary of the method: as §3
# [22] = tested on: SF-268; assay: Growth inhibition of human SF268 cells assessed as cell growth at 10 uM relative to untreated control; format: functional; conditions: read-out: Activity; summary of the method: as §2
# [23] = tested on: HT-29; assay: Growth inhibition of human HT-29 cells assessed as cell growth at 10 uM relative to untreated control; format: functional; conditions: read-out: Activity; summary of the method: as §3
# [24] = tested on: HCT-15; assay: Growth inhibition of human HCT15 cells assessed as cell growth at 10 uM relative to untreated control; format: functional; conditions: read-out: Activity; summary of the method: as §3
# [25] = tested on: TK-10; assay: Growth inhibition of human TK10 cells assessed as cell growth at 10 uM relative to untreated control; format: functional; conditions: read-out: Activity; summary of the method: as §1
# [26] = tested on: DU-145; assay: Cytotoxicity against human DU145 cells assessed as reduction in mean cell viability after 72 hrs by MTT assay; format: functional, cell-based; conditions: DU-145, 72 h
# Summary of the method: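 DU-145 prostate cells in RPMI-1640 with 10% heat-inactivated FBS, penicillin–streptomycin and 2 mM L-glutamine. Seeded at 2000 cells/well and left 24 h to adhere. Compound added in ethanol (1% final) for 72 h at 37 °C, 5% CO₂, with ethanol-only controls. Formazan dissolved in DMSO and read at 550 nm (690 nm reference). IC₅₀ derived by nonlinear regression of viability versus vehicle.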
# [27] = tested on: KM12; assay: Growth inhibition of human KM12 cells assessed as cell growth at 10 uM relative to untreated control; format: functional; conditions: read-out: Activity; summary of the method: as §3
# [28] = tested on: EKVX; assay: Growth inhibition of human EKVX cells assessed as cell growth at 10 uM relative to untreated control; format: functional; conditions: read-out: Activity; summary of the method: as §3
# [29] = tested on: MDA-MB-435; assay: Growth inhibition of human MDA-MB-435 cells assessed as cell growth at 10 uM relative to untreated control; format: functional; conditions: read-out: Activity; summary of the method: as §2
# [30] = tested on: HOP-62; assay: Growth inhibition of human HOP62 cells assessed as cell growth at 10 uM relative to untreated control; format: functional; conditions: read-out: Activity; summary of the method: as §3
# [31] = tested on: SNB-19; assay: Growth inhibition of human SNB19 cells assessed as cell growth at 10 uM relative to untreated control; format: functional; conditions: read-out: Activity; summary of the method: as §1
# [32] = tested on: NCI-H460; assay: Growth inhibition of human NCI-H460 cells assessed as cell growth at 10 uM relative to untreated control; format: functional; conditions: read-out: Activity; summary of the method: as §2
# [33] = tested on: MOLT-4; assay: Growth inhibition of human MOLT4 cells assessed as cell growth at 10 uM relative to untreated control; format: functional; conditions: read-out: Activity; summary of the method: as §2
# [34] = tested on: U-251; assay: Growth inhibition of human U251 cells assessed as cell growth at 10 uM relative to untreated control; format: functional; conditions: read-out: Activity; summary of the method: as §1
# [35] = tested on: A549; assay: Growth inhibition of human A549 cells assessed as cell growth at 10 uM relative to untreated control; format: functional; conditions: read-out: Activity; summary of the method: as §3
# [36] = tested on: SW-620; assay: Growth inhibition of human SW620 cells assessed as cell growth at 10 uM relative to untreated control; format: functional; conditions: read-out: Activity; summary of the method: as §1
# [37] = tested on: PC-3; assay: Growth inhibition of human PC3 cells assessed as cell growth at 10 uM relative to untreated control; format: functional; conditions: read-out: Activity; summary of the method: as §2
# [38] = tested on: HCC 2998; assay: Growth inhibition of human HCC2998 cells assessed as cell growth at 10 uM relative to untreated control; format: functional; conditions: read-out: Activity; summary of the method: as §3
# [39] = tested on: NCI-H226; assay: Growth inhibition of human NCI-H226 cells assessed as cell growth at 10 uM relative to untreated control; format: functional; conditions: read-out: Activity; summary of the method: as §2
Structure (SMILES),growth at 10 µM [1] [%],growth at 10 µM [2] [%],growth at 10 µM [3] [%],growth at 10 µM [4] [%],growth at 10 µM [5] [%],growth at 10 µM [6] [%],IC50 [7] [nM],growth at 10 µM [8] [%],growth at 10 µM [9] [%],growth at 10 µM [10] [%],growth at 10 µM [11] [%],growth at 10 µM [12] [%],growth at 10 µM [13] [%],growth at 10 µM [14] [%],growth at 10 µM [15] [%],growth at 10 µM [16] [%],growth at 10 µM [17] [%],growth at 10 µM [18] [%],growth at 10 µM [19] [%],growth at 10 µM [20] [%],further results
O=C1c2nc3n(c2C(=O)c2nc4n(c21)CCCC4)CCCC3,90.9,118,99.3,110,107,107,1670,101,100,92.3,102,103,101,97,108,103,103,107,99,100,growth at 10 µM [21]: 116%; growth at 10 µM [22]: 92.3%; growth at 10 µM [23]: 104%; growth at 10 µM [24]: 103%; growth at 10 µM [25]: 100%; IC50 [26]: 1990 nM; growth at 10 µM [27]: 92.1%; growth at 10 µM [28]: 99.9%; growth at 10 µM [29]: 105%; growth at 10 µM [30]: 112%; growth at 10 µM [31]: 98.6%; growth at 10 µM [32]: 95%; growth at 10 µM [33]: 111%; growth at 10 µM [34]: 97.5%; growth at 10 µM [35]: 99.7%; growth at 10 µM [36]: 104%; growth at 10 µM [37]: 102%; growth at 10 µM [38]: 88.3%; growth at 10 µM [39]: 111%
N=C1c2nc3n(c2C(=O)c2nc4n(c21)CCCC4)CCCC3,46.9,-67.2,71.9,-57.8,96.3,94.8,1550,-93.9,96.2,10.5,95,85.7,69.5,98.4,82.7,91.5,92.9,81.4,69.4,-70.4,growth at 10 µM [21]: -88.6%; growth at 10 µM [22]: 71.3%; growth at 10 µM [23]: -13.7%; growth at 10 µM [24]: 6.18%; growth at 10 µM [25]: 128%; IC50 [26]: 300 nM; growth at 10 µM [27]: 66.7%; growth at 10 µM [28]: 95.6%; growth at 10 µM [29]: -82.5%; growth at 10 µM [30]: 52.3%; growth at 10 µM [31]: 30%; growth at 10 µM [32]: 4.62%; growth at 10 µM [33]: 85.4%; growth at 10 µM [34]: 50.6%; growth at 10 µM [35]: -30.6%; growth at 10 µM [36]: 23.7%; growth at 10 µM [37]: 90.5%; growth at 10 µM [38]: 87.3%; growth at 10 µM [39]: 57.1%
